Measurements from ChEMBL document CHEMBL1144068, “Synthesis and biological evaluation of analogues of cryptolepine, an alkaloid isolated from the Suriname rainforest” (J Nat Prod, 1999).
The source made the active and inactive calls. The rule behind the calls is not given here.

Columns and labels:
[1] = tested on: Saccharomyces cerevisiae; experiment: Growth inhibition of Saccharomyces cerevisiae 1138 mutant by yeast bioassay; type: functional
[2] = tested on: M109; experiment: Cytotoxicity against mouse M109 cells; type: functional, cell-based
Method in brief: (§1)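 Cell-culture cytotoxicity in a 25-line panel by standard methods. Activity given as IC50 in µM.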

[3] = tested on: Saccharomyces cerevisiae; experiment: Growth inhibition of Saccharomyces cerevisiae 1140 mutant by yeast bioassay; type: functional
[4] = tested on: Saccharomyces cerevisiae; experiment: Growth inhibition of Saccharomyces cerevisiae 1353 mutant by yeast bioassay; type: functional
[5] = tested on: A2780; experiment: Induction of apoptosis in human A2780 cells overexpressing wild type p53 at >5 X respective cytotoxic IC50 after 24 hrs; type: functional, cell-based
Method in brief: (§2)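 Flow cytometry (FACS) of A2780/p53wt cells after 24 h exposure at increasing multiples of each compound's own IC50, scored for G1 arrest and apoptosis; A2780/mutp53 cells run alongside.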

[6] = tested on: A2780; experiment: Cell cycle arrest in human A2780 cells overexpressing wild type p53 by accumulation at G1 phase at 5 X respective cytotoxic IC50 after 24 hrs by FACS; type: functional, cell-based; method in brief: as §2
[7] = tested on: A-431; experiment: Cytotoxicity against human A431 cells; type: functional, cell-based; method in brief: as §1
[8] = Cytotoxicity against human OVACR3 cells; type: functional, cell-based; method in brief: as §1
[9] = tested on: MLF; experiment: Cytotoxicity against MLF cells; type: cell-based; settings: Mus musculus; method in brief: as §1

## Clc1c2ccccc2nc2c1oc1ccccc12
[1]
  IC12: > 400 µg/mL

## c1ccc2nc3c(cc2c1)oc1ccccc13
[1]
  IC12: > 400 µg/mL

## CCCn1c2ccccc2c2c1cc1ccccc1[n+]2C.O=S(=O)([O-])C(F)(F)F
[1]
  IC12: 125 µg/mL

## CCCCn1c2ccccc2c2c1cc1ccccc1[n+]2C.O=S(=O)([O-])C(F)(F)F
[1]
  IC12: 90 µg/mL

## O=c1c2c3ccccc3nc3c4ccccc4n(c(=O)c4c5ccccc5nc5c6ccccc6n1c54)c32
[1]
  IC12: > 400 µg/mL

## CC[n+]1c2ccccc2cc2[nH]c3ccccc3c21.[I-]
[1]
  IC12: 40 µg/mL
[2]
  IC50: < 50000 nM

## Cn1c2ccccc2c2c1cc1ccccc1[n+]2C.O=S(=O)([O-])C(F)(F)F
[1]
  IC12: 5 µg/mL
[2]
  IC50: < 10000 nM

## Cc1c2nc3ccccc3c-2[nH]c2ccccc12
[1]
  IC12: 50 µg/mL
[2]
  IC50: < 10000 nM

## O=Cc1c2ccccc2nc2c1[nH]c1ccccc12
[1]
  IC12: > 400 µg/mL

## O=c1c2ccccc2[nH]c2c1oc1ccccc12
[1]
  IC12: > 400 µg/mL

## CCC[n+]1c2ccccc2cc2[nH]c3ccccc3c21.[I-]
[1]
  IC12: 400 µg/mL

## O=C(OCCO)c1c2ccccc2nc2c1[nH]c1ccccc12
[1]
  IC12: > 400 µg/mL

## O=C(OCCOC(=O)c1c2ccccc2nc2c1[nH]c1ccccc12)c1c2ccccc2nc2c1[nH]c1ccccc12
[1]
  IC12: > 400 µg/mL

## c1ccc2nc3c(cc2c1)[nH]c1ccccc13 [QUINDOLINE]
[1]
  IC12: 150 µg/mL

## O=C1OCc2c3ccccc3nc3c4ccccc4n1c23
[1]
  IC12: 50 µg/mL
[2]
  IC50: < 10000 nM

## CC(=O)n1c2ccccc2c2nc3ccccc3cc21
[1]
  IC12: 80 µg/mL

## OCc1c2ccccc2nc2c1[nH]c1ccccc12
[1]
  IC12: 125 µg/mL

## O=C(O)c1c2nc3ccccc3c-2[nH]c2ccccc12
[1]
  IC12: > 400 µg/mL

## CC(CO)(CO)NCc1c2ccccc2nc2c1[nH]c1ccccc12
[1]
  IC12: > 400 µg/mL

## COC(=O)c1c2ccccc2nc2c1[nH]c1ccccc12
[1]
  IC12: 40 µg/mL
[2]
  IC50: < 10000 nM

## C[n+]1c2ccccc2cc2[n-]c3ccccc3c21.Cl [CRYPTOLEPINE HYDROCHLORIDE]
[3]
  IC12: 0.6 µg/mL
[4]
  IC12: 0.6 µg/mL
[1]
  IC12: 0.6 µg/mL
[2]
  IC50: < 1 µg/mL

## C[n+]1c2ccccc2cc2[nH]c3ccccc3c21.[I-] [CRYPTOLEPTINE IODIDE]
[1]
  IC12: 1.5 µg/mL

## C[n+]1c2ccccc2cc2[nH]c3ccccc3c21 [listing 1 of 2 here]
[5]
  Activity: Dose-dependent effect
[6]
  Activity: Active

## Ic1c2ccccc2nc2c1oc1ccccc12
[1]
  IC12: > 400 µg/mL

## CCCC[n+]1c2ccccc2cc2[nH]c3ccccc3c21.[Br-]
[1]
  IC12: > 400 µg/mL

## C[n+]1c2ccccc2cc2[n-]c3ccccc3c21 [CRYPTOLEPINE]
[1]
  IC12: 0.5 µg/mL

## C[n+]1c2ccccc2cc2[nH]c3ccccc3c21 [listing 2 of 2 here]
[7]
  IC50: 340 nM
[8]
  IC50: 500 nM
[9]
  IC50: 4900 nM
[2]
  IC50: < 1000 nM

## COC(=O)c1c2cc(Br)ccc2nc2c1[nH]c1ccccc12
[1]
  IC12: 100 µg/mL

## C=CCn1c2ccccc2c2c1cc1ccccc1[n+]2C.O=S(=O)([O-])C(F)(F)F
[1]
  IC12: 200 µg/mL

## NC(=O)c1c2cc(Br)ccc2nc2c1[nH]c1ccccc12
[1]
  IC12: 400 µg/mL

## c1ccc(Cn2c3ccccc3c3nc4ccccc4cc32)cc1
[1]
  IC12: > 400 µg/mL

## C[n+]1c2ccccc2cc2oc3ccccc3c21.[I-]
[1]
  IC12: 400 µg/mL

## CC(=O)n1c2ccccc2c2c1cc1ccccc1[n+]2C.[Cl-]
[7]
  IC50: 340 nM
[8]
  IC50: 500 nM
[9]
  IC50: 4900 nM
[5]
  Activity: Dose-dependent effect
[1]
  IC12: 5 µg/mL
[2]
  IC50: < 1000 nM
[6]
  Activity: Active

## CCn1c2ccccc2c2c1cc1ccccc1[n+]2C.O=S(=O)([O-])C(F)(F)F
[1]
  IC12: 80 µg/mL
